Measurements from the RNAGym collection of RNA variant scans (doi:10.1002/anie.201605470).

B1: Osa-1-4 twister ribozyme (parent)
chain: CCGCCUAACACUGCCAAUGCCGGUCCCAAGCCCGGAUAAAAGUGGAGGGGGCGG

Variants of: B1
Experiment: self-cleavage, relative activity (ratio to wild type); higher = more cleavage; co-transcriptional
In short: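 A DNA template encoding a 54-nucleotide twister ribozyme from Oryza sativa was made so that each of the 48 positions downstream of the cleavage site carried 97 % wild-type base and 1 % of each other base. Transcription in vitro ran for 2 h at 37 °C, during which the ribozyme could cleave itself. Reverse transcription used a template-switching oligonucleotide, and the products were PCR-amplified and deep-sequenced. Each read was scored as cleaved or uncleaved by whether upstream sequence was present, and relative activity is the fraction cleaved normalised to wild type.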

| Variant | self-cleavage |
| --- | --- |
| G19C G35U | 0.42 |
| G19C G35C | 0.29 |
| G19C G35A | 0.45 |
| G19U G45A | 0.03 |
| G19U G45C | 0.04 |
| G19U G45U | 0.04 |
| C20A G23C | 0.03 |
| C20A G23U | 0.1 |
| C20A G23A | 0.18 |
| G19C G23C | 0.02 |
| G19C G23U | 0.04 |
| G19C G23A | 0.04 |
| G19A G54A | 0.31 |
| G19A G54U | 0.65 |
| G19A G54C | 0.24 |
| C20A G30A | 0.04 |
| C20A G30U | 0.03 |
| C20A G30C | 0.04 |
| U18A U37C | 0.98 |
| U18A U37A | 0.63 |
| U18A U37G | 0.93 |

| Variant | self-cleavage |
| --- | --- |
| G19C G53U | 0.05 |
| G19C G53C | 0.04 |
| G19C G53A | 0.06 |
| G19A G49C | 0.09 |
| G19A G49A | 0.08 |
| G19A G49U | 0.08 |
| G19C G54C | 0.06 |
| G19C G54U | 0.4 |
| G19C G54A | 0.11 |
| A17U G49C | 0.08 |
| A17U G49A | 0.25 |
| A17U G49U | 0.22 |
| A17U G22C | 0.11 |
| A17U G22A | 1.04 |
| A17U G22U | 0.63 |
| G19A U37C | 1.03 |
| G19A U37A | 0.88 |
| G19A U37G | 1 |
| C20A C9U | 0.53 |
| C20A C9G | 0.68 |
| C20A C9A | 0.29 |

| Variant | self-cleavage |
| --- | --- |
| C20A C33U | 0.76 |
| C20A C33G | 0.05 |
| C20A C33A | 0.08 |
| G19C G49U | 0.04 |
| G19C G49C | 0.03 |
| G19C G49A | 0.04 |
| G19A G53U | 0.13 |
| G19A G53A | 0.18 |
| G19A G53C | 0.09 |
| G19A G34C | 0.25 |
| G19A G34A | 0.61 |
| G19A G34U | 0.39 |
| C20A C32G | 0.05 |
| C20A C32U | 0.08 |
| C20A C32A | 0.07 |
| G19U G49A | 0.04 |
| G19U G49C | 0.04 |
| G19U G49U | 0.03 |
| G19U G44C | 0.34 |
| G19U G44U | 0.19 |
| G19U G44A | 0.1 |

| Variant | self-cleavage |
| --- | --- |
| G19U G34U | 0.3 |
| G19U G34A | 0.52 |
| G19U G34C | 0.2 |
| G19C G51C | 0.03 |
| G19C G51U | 0.04 |
| G19C G51A | 0.08 |
| C20A C25G | 0.11 |
| C20A C25U | 0.78 |
| C20A C25A | 0.19 |
| G19A G47C | 0.08 |
| G19A G47A | 0.08 |
| G19A G47U | 0.07 |
| A17U G23A | 0.56 |
| A17U G23U | 0.13 |
| A17U G23C | 0.06 |
| G19U G42U | 0.04 |
| G19U G42A | 0.06 |
| G19U G42C | 0.06 |
| U18G U24G | 0.05 |
| U18G U24C | 0.38 |
| U18G U24A | 0.53 |
